According to PubChem BioAssay:
Values without a mark were called inactive. Records with an inconclusive call do not appear. Calls of active or inactive are those of the source.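 How the source made its calls, unless noted: active means RAM network inhibition above 8.4% in each of two replicates, 3 SD over the compound average; inconclusive means above 8.4% inhibition in only one replicate; inactive means 8.4% inhibition or less in each replicate.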

Tests used:
[1] = OD615 S. cerevisiae growth inhibition, permissive medium, pilot counter-assay, permissive growth control for S. cerevisiae lifespan shortening project (AID 705;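 active means growth inhibition above 25% in both replicates, a cutoff set 3 SD above the mean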); settings: OD615, 24 h, at 10 µM, stronger effect = higher value
In short: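 assay system = Saccharomyces cerevisiae strain carrying genetically modified DeaD replicative-lifespan system | medium = SC raffinose/galactose permissive medium | dosing = 10 µM single dose, 0.25% DMSO | schedule = 24 h compound exposure at 30 °C after 4 h pre-growth | measured by = OD at 615 nm | read-out basis = growth inhibition from lowered OD615 after 24 h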

[2] = Restrictive medium S. cerevisiae growth inhibition, OD615, pilot screen of yeast lifespan reduction project, restrictive growth control (AID 706;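 active means growth inhibition above a set limit, 3 SD over mean compound inhibition, in both replicates, cut at about 43% in these data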;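 further: modified DeaD lifespan yeast strain shifted to restrictive glucose medium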); settings: OD615, 48 h, at 10 µM, stronger effect = higher value
In short: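 Buffer or medium: CSMM-D glucose medium. Material: genetically modified Saccharomyces cerevisiae, DeaD replicative lifespan assay strain. Times: 48 h compound exposure at 30 °C. Measured by: optical density at 615 nm.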

[3] = viability gain of MRP-1-high H69AR cells under doxorubicin, pilot screen, MRP-1 activator project, CellTiter-Glo, duplicate (AID 807;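 active means viability increase at or above a cutoff of the median across tested compounds plus 3 SD, cut at about 8.5% in these data, passing the limit was not always enough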;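 further: compound pretreatment 18-22 h then 72 h combined with doxorubicin; 0% = doxorubicin alone and 100% = vehicle without doxorubicin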); settings: H69AR viability with doxorubicin, CellTiter-Glo luminescence; at 10 µM; stronger effect = higher value
[4] = growth suppression of beta-catenin knockout HCT116, pilot screen, human colon tumor cells (AID 823;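 active means cell viability at or below a set limit in both duplicate runs, the limit being the all-compound median minus 4 SD, cut at about 23% in these data, passing the limit was not always enough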;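 further: 0% = wells killed by 20 µM Hyamine and 100% = untreated DMSO cell wells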); settings: CellTiter-Glo, 60 h, at 10 µM, stronger effect = lower value
[5] = growth suppression of PTEN-deleted HCT116, pilot screen, cell-based, HCT116 clonal line, CellTiter-Glo (AID 824;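 active means viability at or below 27.92% in each of two runs, the all-compound median minus 4 SD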;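 further: 0% = 20 µM Hyamine control and 100% = vehicle cell control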); settings: 60 h, at 10 µM, stronger effect = lower value
[6] = inhibitors of the yeast RAM network, pilot screen, dse1pr::URA3 reporter, 5-FOA selection (AID 869;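 active means inhibition over a set limit, the all-compound mean plus 3 SD, in both replicate runs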;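 further: 0% = DMSO wells with no growth and 100% = 10 µM 1-NA-PP1 with full growth; RAM network block rescues cells from 5-FOA so hits raise OD615 growth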); settings: S. cerevisiae dse1pr::URA3 5-FOA growth, OD615, 2 d; at 10 µM; stronger effect = higher value; strain carries analog-sensitive mutant Cbk1 kinase
[7] = RAM signaling pathway blockade in yeast – S. cerevisiae, Pdr1DBD-CYC8 efflux-inhibited sensitized strain, primary screen (AID 1298);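 further: 0% = DMSO untreated cells without growth and 100% = 10 µM 1-NA-PP1 full growth; higher means more yeast growth rescued from 5-FOA killing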; settings: S. cerevisiae cbk1-as DSE1-URA3 strain, 5-FOA growth OD615, 2 d; at 50 µM; stronger effect = higher value

Compound | growth inhibition [1] [%] | growth inhibition [2] [%] | viability increase [3] [%] | viability [4] | viability [5] | inhibition [6] [%] | RAM network inhibition [7] [%]
COc1cccc(-n2nnc3c(=O)n(CC(=O)NCC4CCCO4)cnc32)c1 (configuration not stated) | 2.81 | -2.83 | 0.22 | 101% | 93.7% | -0.415 | 5.27
COc1ccc(NC(=O)NCCCN2CCCC2=O)cc1 | -2.73 | 8.62 | 0.12 | 105% | 103% | 0.945 | -0.16
CC1=C(C(=O)Nc2ccccc2)C(c2ccco2)C(C#N)=C(SCc2ccccc2)N1 (configuration not stated) | 9 | 14.5 | -7.63 | 11.8% (active) | 9.06% (active) | 3.18 | 3.38
CCOc1ccc(NC(=O)CN(c2ccc(OC)cc2)S(C)(=O)=O)cc1 | 6.96 | -0.54 | 0.19 | 98.1% | 98.8% | 1.7 | 4.91
CSc1ccccc1NC(=O)c1onc(C)c1Cl | -5.06 | 10.3 | -1.83 | 95.6% | 93.2% | 1.33 | 1.54
Cc1cccc(NC(=O)Nc2ccc(C#N)cc2)n1 | -15.2 | -6.73 | -5.92 | 18.1% (active) | 17.4% (active) | -0.505 | 3.51
O=C(Cn1cc2c(n1)CCCCC2)NCCN1CCOCC1 | 7.15 | 10.1 | -0.25 | 107% | 97.3% | 2 | 2.18
COc1ccc(C2C(C(=O)N3CCOCC3)CCC(=O)N2c2cc(OC)c(OC)c(OC)c2)cc1 (configuration not stated) | -10.2 | -12.3 | -0.09 | 99.7% | 102% | 0.705 | 1.3
CCOC12NC(=O)CC(=O)N1C(c1ccccc1)=CS2 (configuration not stated) | -16 | -6.23 | 2.97 | 100% | 104% | 1.85 | 6.38
CCC(C#CCN1CCOCC1)(CC)OCCC#N | -6.57 | -3.89 | -0.51 | 97% | 95.9% | 1.35 | 0.88
Nn1c(SCc2nc3ccccc3[nH]2)nnc1-c1cccnc1 | 4.54 | 14.9 | -2.44 | 90.2% | 95.7% | 1.13 | 1.82
Fc1ccc(Cc2nnc(-c3cccs3)o2)cc1 | -20.1 | -0.63 | 0.11 | 104% | 97.8% | 1.93 | 12.2
O=C(CCSc1nc(-c2ccc3c(c2)OCO3)cc(C(F)(F)F)n1)NCc1ccco1 | -4.51 | -2.02 | -2.85 | 74.8% | 74.6% | 2.63 | 2.97
Cn1c(NC(=O)CCc2ccccc2)cc(=O)n(C)c1=O | -8.68 | -8.72 | -3.77 | 102% | 96.9% | 0.855 | -0.05
Cc1nc2c(c(C)nn2-c2ccccc2)c(C)c1Cl | -4.98 | -5.5 | -2.73 | 88.6% | 87.9% | 3.09 | 2.46
CN1CCN(C(=O)C2CCCCC2C(=O)O)CC1 (configuration not stated) | 0.81 | -12.5 | -1.14 | 99.4% | 99.1% | 2.02 | -0.26
COCc1cc(CN2CCCC2)c(O)c2ncccc12 | -11.1 | -11.6 | 0.15 | 8.07% (active) | 11.3% (active) | -0.255 | 5.55
CCCOc1ccc(C2c3c(oc4cc(C)c(C)cc4c3=O)C(=O)N2CCCN(C)C)cc1OCC (configuration not stated) | -10.6 | -3.15 | -3.29 | 102% | 97.7% | 3.69 | -0.16

Compound | growth inhibition [1] [%] | growth inhibition [2] [%] | viability increase [3] [%] | viability [4] | viability [5] | inhibition [6] [%] | RAM network inhibition [7] [%]
CN(CCc1ccccn1)C(=O)Nc1ccc(F)cc1 | -7.65 | -14.7 | -1.63 | 108% | 98% | 0.71 | 5.39
Cc1csc2nc(CNS(=O)(=O)N(C)C)cn12 | 4.64 | 19.6 | -3.46 | 95.2% | 99.1% | 0.875 | 0.05
COCCCN1C(=O)C(O)=C(C(=O)c2ccc(C)o2)C1c1cccc(Br)c1 (configuration not stated) | -10.6 | -3.15 | -0.41 | 106% | 106% | -0.2 | 4.3
Cc1noc(C(=O)N2CCN(c3ccc(F)cc3)CC2)c1Cl | -12.6 | -16.4 | 1.26 | 105% | 101% | 2.11 | 9.11
O=C1C2ON(c3ccccc3)C(c3ccncc3)C2C(=O)N1c1ccc(N2CCOCC2)cc1 (configuration not stated) | -13.7 | 0.35 | -0.72 | 104% | 103% | 2.51 | 0.47
CC(=O)NC(CCS(C)(=O)=O)C(=O)Nc1cc(C)ccc1C (configuration not stated) | -10.6 | -20 | 0.57 | 98.5% | 94.3% | 2.23 | 3.07
Brc1ccccc1Cn1c(-c2cncs2)nc2ccccc21 | -8.58 | 25.2 | -3.44 | 79.2% | 73.9% | 0.68 | 3.2
CCCn1c(C2CC(=O)N(c3cc(OC)ccc3OC)C2)nc2ccccc21 (configuration not stated) | -6.39 | -14.7 | -2.88 | 98.4% | 94.8% | 1.6 | 5
O=C1CCC(=O)N1c1cccc(-c2nc3ccccc3o2)c1 | -7.93 | -2.65 | 0.42 | 106% | 105% | -0.245 | 4.59
O=C(CCS(=O)(=O)c1cccs1)N1CCCC1 | -1.4 | -7.61 | -1.26 | 94% | 96.2% | 2.58 | 1.19
O=C(OCC(=O)N1CCN(C(=O)c2ccco2)CC1)c1sc2ccccc2c1Cl | -14.3 | -20.1 | -2.74 | 96.3% | 102% | 0.845 | 5.57
CCOC(=O)c1[nH]c(=O)[nH]c1COC(=O)c1cc2ccccc2o1 | -14.6 | -12.6 | -1.09 | 92.6% | 105% | -0.22 | 2.38
O=P(O)(CCc1ccncc1)CN1CCCCC1 | -9.59 | -7.67 | 2.46 | 97.3% | 101% | 1.82 | -0.01
COCCNC(=O)c1cc2c(-c3ccc(Cl)cc3)nn(C)c2s1 | 3.03 | 8.65 | -6 | 64.6% | 71% | 0.32 | 10.4
Cn1cnnc1SCc1ccc(C#N)cc1Cl | -9.5 | -15.1 | 0.63 | 99.7% | 97.8% | 0.175 | 4.52
CCCCn1c(CCNC(=O)CC)nc2ccccc21 | -8.93 | -5.17 | -1.11 | 98.8% | 101% | 1.86 | 5.26
O=C(Nc1sc2c(c1C(=O)NCC1CCCO1)CCCC2)c1cccs1 (configuration not stated) | -11.2 | 5.31 | -3.45 | 85.9% | 86.6% | 1 | 4.75
Cc1c(NC(=O)OCc2ccccc2)c(=O)n(-c2ccccc2)n1C | -7.33 | -0.325 | 0.05 | 109% | 91.1% | 1.35 | 7.69
